Experimental findings from paper PMC6899483 (ChemMedChem, 2019) are described below.

In one series the test system is Pf (3D7). Kind of series: Plasmodium falciparum screening. The series is classed as cell-based. Put shortly:
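Asexual intraerythrocytic P. falciparum 3D7 grown in expired human transfusion red cells. EC50 is reported with its 95% confidence interval, and n is the number of screening replicates.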

A further series relates to HepG2. Kind of series: mammalian cell growth inhibition assay. The following applies: Homo sapiens, HepG2, read-out: EC50 HepG2, mammalian cell counter-screen. The series is classed as cell-based. Put shortly:
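HepG2 counter-screen values are EC50s, each with its number of screening replicates (n) and a 95% confidence interval.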

The nature of series [1]: mouse microsomal clearance. The series is classed as in vitro ADME. The settings on record: mouse liver microsomes. Put shortly: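 Intrinsic clearance is measured in mouse liver microsomes and expressed as mL min−1 (g liver)−1.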
(Liver microsomes are vesicles of endoplasmic reticulum, rich in cytochrome P450 enzymes.)

Where “and” joins values, the source holds several entries; their conditions need not be identical. Equal entries are not always repeated. Where only a bound is given, the exact number is not on record here.

With `Cc1ccc(NC(C)(C)C(=O)Nc2ccc(F)c(Cl)c2)cc1S(=O)(=O)N1CCOCC1` [Compound 28, N-(3-chloro-4-fluorophenyl)-2-methyl-2-{[4-methyl-3-(morpholinosulfonyl)phenyl]amino}propanamide], the “improvement in antimalarial potency relative to compound 1” value in the series with Pf (3D7) (Pf (3D7)) is ~20 fold and > 10 fold. The EC50 (usually the concentration at which the effect is half-maximal) was 7 nM in the series with Pf (3D7) (Plasmodium falciparum, 3D7, read-out: EC50 Pf (3D7)) and above 25000 nM in the series with HepG2. Also, in series [1], the “Mouse microsomal CLint” value is listed as > 50 mL min^−1 (g liver)^−1.
